According to ChEMBL document CHEMBL3739352, “Anticonvulsant activity, crystal structures, and preliminary safety evaluation of N-trans-cinnamoyl derivatives of selected (un)modified aminoalkanols” (Eur J Med Chem, 2016):
Calls of active or inactive are those of the source. The calls are words filed in the database; no cut-off is given here.

Tests used:
Mus musculus [1] = assay: Anticonvulsant activity in albino Carworth Farms No.1 mouse assessed as protection against subcutaneous dosed pentetrazol-induced seizures at 30 mg/kg, ip after 4 hrs; format: functional, organism-based
Method in brief: (§1)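 Mouse i.p. screen in Carworth Farms No.1 albino mice at 30, 100 or 300 mg/kg in 0.5% methylcellulose. Testing was at 0.5 and 4 h after injection, by maximal electroshock or by subcutaneous pentetrazol challenge. Scoring was number protected / number used.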

Mus musculus [2] = assay: Anticonvulsant activity in albino Carworth Farms No.1 mouse assessed as protection against 6-Hz electroshock-induced seizures at 100 mg/kg, ip after 4 hrs; format: functional, organism-based
Method in brief: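 Carworth Farms No.1 albino mice were dosed i.p. at 100 mg/kg (0.5% methylcellulose solution or suspension). 6-Hz seizures were induced at 32 mA at 0.25, 0.5, 1.0, 2.0 and 4 h after injection. Results are given as animals protected / animals tested.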

Salmonella typhimurium [3] = assay: Mutagenicity in Salmonella typhimurium TA1535 assessed as number of revertants at 100 ug/plate by Ames test (reference value: 10 +/- 3); format: toxicity, organism-based; settings: salmonella enterica subsp. enterica serovar typhimurium
Rattus norvegicus [4] = assay: Neurotoxicity in Sprague-Dawley rat at 30 mg/kg, po after 1 hr; format: toxicity, organism-based; settings: in vivo
Method in brief: (§2)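 Sprague-Dawley rats were given 30 mg/kg orally in 0.5% methylcellulose. Neurotoxicity was checked at 0.25, 0.5, 1.0, 2.0 and 4 h after dosing. Results are given as number of rats showing neurotoxicity/number tested.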

Rattus norvegicus [5] = assay: Neurotoxicity in Sprague-Dawley rat at 30 mg/kg, po after 2 hrs; format: toxicity, organism-based; settings: in vivo; method in brief: as §2
Mus musculus [6] = assay: Neurotoxicity in albino Carworth Farms No.1 mouse at 30 mg/kg, ip after 0.5 hrs by rotarod test; format: toxicity, organism-based; settings: in vivo
Method in brief: (§3)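 Mice (albino Carworth Farms No.1) were dosed i.p. at 30, 100 or 300 mg/kg in 0.5% methylcellulose. They were tested 0.5 and 4 h later on a 1-inch knurled rod rotating at 6 rpm. Neurotoxicity was scored if a mouse could not stay on the rod for at least 1 min in each of three trials. Results are given as animals toxic/animals tested, with deaths noted.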

Rattus norvegicus [7] = assay: Neurotoxicity in Sprague-Dawley rat at 30 mg/kg, po after 0.5 hrs; format: toxicity, organism-based; settings: in vivo; method in brief: as §2
Mus musculus [8] = assay: Anticonvulsant activity in albino Carworth Farms No.1 mouse assessed as protection against maximal electroshock-induced seizures at 300 mg/kg, ip after 4 hrs; format: functional, organism-based; method in brief: as §1
Rattus norvegicus [9] = assay: Anticonvulsant activity in Sprague-Dawley rat assessed as protection against maximal electroshock-induced seizures at 30 mg/kg, po after 0.25 hrs; format: functional, organism-based
Method in brief: (§4)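 Sprague-Dawley rats were given 30 mg/kg p.o. in 0.5% methylcellulose. Maximal electroshock was applied at 0.25, 0.5, 1.0, 2.0 and 4 h after dosing. Results are reported as number of rats protected / number tested.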

Salmonella typhimurium [10] = assay: Mutagenicity in Salmonella typhimurium TA100 assessed as mutagenic index at 500 ug/plate by Ames test; format: toxicity, organism-based; settings: salmonella enterica subsp. enterica serovar typhimurium
Method in brief: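 Ames preincubation test. Strain culture was grown 12 h at 37 °C in nutrient broth, then mixed with compound in DMSO (final 4, 20, 100, 500, 1000 per plate) and buffer in top agar with trace histidine. This was plated on glucose minimal agar for 48 h at 37 °C. Mutagenic index = revertants with compound / DMSO control revertants, from three independent repeats.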

Rattus norvegicus [11] = assay: Neurotoxicity in Sprague-Dawley rat at 30 mg/kg, po after 4 hrs; format: toxicity, organism-based; settings: in vivo; method in brief: as §2
in vitro [12] = settings: human, HepG2 cells
Salmonella typhimurium [13] = assay: Mutagenicity in Salmonella typhimurium TA1535 assessed as assessed as mutagenic index at 500 ug/plate by Ames test; format: toxicity, organism-based; settings: salmonella enterica subsp. enterica serovar typhimurium
[14] = Lipophilicity of the compound at 1 mg/ml by RT-TLC analysis relative to 0% methanol; format: physicochemical; settings: methanol/water
Method in brief: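 Reversed-phase TLC used methanol–water mobile phases of 95–65% methanol. Compounds were applied from 1 mg/mL methanol solutions after 1 h chamber saturation, with UV detection. RM = log(1/Rf − 1) was calculated at each methanol level and extrapolated linearly (RM = RM0 + bC) to 0% methanol to give RM0.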

[15] = Hepatotoxicity against human HepG2 cells assessed as cell viability at 100 uM after 24 hrs by MTT assay relative to control
Salmonella typhimurium [16] = assay: Mutagenicity in Salmonella typhimurium TA1535 assessed as number of revertants at 1000 ug/plate by Ames test (reference value: 10 +/- 3); format: toxicity, organism-based; settings: salmonella enterica subsp. enterica serovar typhimurium
Mus musculus [17] = assay: Neurotoxicity in albino Carworth Farms No.1 mouse at 100 mg/kg, ip after 0.5 hrs by rotarod test; format: toxicity, organism-based; settings: in vivo; method in brief: as §3
Salmonella typhimurium [18] = assay: Mutagenicity in Salmonella typhimurium TA1535 assessed as number of revertants at 20 ug/plate by Ames test (reference value: 10 +/- 3); format: toxicity, organism-based; settings: salmonella enterica subsp. enterica serovar typhimurium
Rattus norvegicus [19] = assay: Anticonvulsant activity in Sprague-Dawley rat assessed as protection against maximal electroshock-induced seizures at 30 mg/kg, po after 0.5 hrs; format: functional, organism-based; method in brief: as §4
Rattus norvegicus [20] = assay: Anticonvulsant activity in Sprague-Dawley rat assessed as protection against maximal electroshock-induced seizures at 30 mg/kg, po after 2 hrs; format: functional, organism-based; method in brief: as §4
[21] = Lipophilicity of the compound using 65% methanol in water at 1 mg/ml by RT-TLC analysis; format: physicochemical; settings: buffer
Method in brief: (§5)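 Reversed-phase TLC with a methanol–water mobile phase at the stated methanol content (v/v). Compounds were spotted from 1 mg/mL methanol solutions after 1 h chamber saturation and located under UV light. Rf was measured and RM = log(1/Rf − 1) calculated.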

Salmonella typhimurium [22] = assay: Mutagenicity in Salmonella typhimurium TA98 assessed as number of revertants at 500 ug/plate by Ames test (reference value: 23 +/- 3); format: toxicity, organism-based; settings: salmonella enterica subsp. enterica serovar typhimurium
[23] = Hepatotoxicity against human HepG2 cells assessed as cell viability at 25 uM after 24 hrs by MTT assay relative to control; format: toxicity, cell-based; settings: read-out: Activity
Method in brief: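 HepG2 cells (EMEM, 10% FBS, 37 °C, 5% CO₂) were seeded at 1 × 10⁴ per well and cultured overnight. They were then exposed to increasing compound concentrations for 24 h. MTT reagent was added for 3 h and formazan crystals dissolved before reading. Data are mean ± SD of at least three independent experiments, relative to untreated control.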

Salmonella typhimurium [24] = assay: Mutagenicity in Salmonella typhimurium TA1535 assessed as number of revertants at 500 ug/plate by Ames test (reference value: 10 +/- 3); format: toxicity, organism-based; settings: salmonella enterica subsp. enterica serovar typhimurium
Mus musculus [25] = assay: Anticonvulsant activity in albino Carworth Farms No.1 mouse assessed as protection against maximal electroshock-induced seizures at 30 mg/kg, ip after 0.5 hrs; format: functional, organism-based; method in brief: as §1
in vitro [26] = settings: human, HepG2 cells; remark: listed apart in the source
Mus musculus [27] = assay: Anticonvulsant activity in albino Carworth Farms No.1 mouse assessed as protection against subcutaneous dosed pentetrazol-induced seizures at 30 mg/kg, ip after 0.5 hrs; format: functional, organism-based; method in brief: as §1
[28] = Lipophilicity of the compound using 85% methanol in water at 1 mg/ml by RT-TLC analysis; format: physicochemical; settings: buffer; method in brief: as §5
Salmonella typhimurium [29] = assay: Mutagenicity in Salmonella typhimurium TA98 assessed as mutagenic index at 100 ug/plate by Ames test; format: toxicity, organism-based; settings: salmonella enterica subsp. enterica serovar typhimurium
Salmonella typhimurium [30] = assay: Mutagenicity in Salmonella typhimurium TA98 assessed as number of revertants at 20 ug/plate by Ames test (reference value: 23 +/- 3); format: toxicity, organism-based; settings: salmonella enterica subsp. enterica serovar typhimurium
[31] = Neurotoxicity in ip dosed albino Carworth Farms No.1 mouse after 0.25 hrs by rotarod test; format: toxicity, organism-based; settings: in vivo

Compound | Activity (Mus musculus [1]) | Activity (Salmonella typhimurium [3]) | Activity (Rattus norvegicus [4]) | Activity (Rattus norvegicus [5]) | Activity (Mus musculus [6]) | Activity (Mus musculus [8]) | Activity_index (Salmonella typhimurium [10]) | Activity_index (Salmonella typhimurium [13]) | Rm [14] | Activity (Salmonella typhimurium [16]) | Activity (Mus musculus [17]) | Activity (Salmonella typhimurium [18]) | Rm [21] | Activity (Salmonella typhimurium [22]) | Activity (Salmonella typhimurium [24]) | Activity (Mus musculus [25]) | Activity (Mus musculus [27]) | Rm [28] | Activity_index (Salmonella typhimurium [29]) | Activity (Salmonella typhimurium [30]) | other results
CC(O)CNC(=O)/C=C/c1ccccc1 (racemic) | inactive | 12 | Non-toxic | Non-toxic | Non-toxic | inactive | 0.8 | 1.4 | 1.512 | 14 | Non-toxic | 13 | 0.02 | 21 | 14 | inactive | inactive | -0.33 | 0.9 | 22 | Activity (Mus musculus [2]): inactive; Activity (Rattus norvegicus [7]): Non-toxic; Activity (Rattus norvegicus [9]): inactive; Activity (Rattus norvegicus [11]): Non-toxic; viability at 24 h, 100 µM (in vitro [12]): 85%; viability at 24 h, 100 µM [15]: 91.9%; Activity (Rattus norvegicus [19]): inactive; Activity (Rattus norvegicus [20]): inactive; viability at 24 h, 25 µM [23]: 92.5%; viability at 24 h, 25 µM (in vitro [26]): 99%; TD50 at 0.25 h [31]: 136 mg/kg
CCC(O)CNC(=O)/C=C/c1ccccc1 (racemic) | inactive | 5 | Non-toxic | Non-toxic | Non-toxic | inactive | 0.8 | 0.7 | 1.937 | 6 | Non-toxic | 14 | 0.19 | 17 | 7 | inactive | inactive | -0.25 | 0.9 | 20 | Activity (Mus musculus [2]): inactive; Activity (Rattus norvegicus [7]): Non-toxic; Activity (Rattus norvegicus [9]): Active; Activity (Rattus norvegicus [11]): Non-toxic; viability at 24 h, 100 µM (in vitro [12]): 89%; viability at 24 h, 100 µM [15]: 85.9%; Activity (Rattus norvegicus [20]): inactive; viability at 24 h, 25 µM [23]: 91.2%; viability at 24 h, 25 µM (in vitro [26]): 97%
O=C(/C=C/c1ccccc1)N1CCC(O)CC1 | inactive | 9 | Non-toxic | Non-toxic | Non-toxic | – | 0.9 | 0.8 | 2.579 | 5 | Non-toxic | 6 | 0.18 | 22 | 8 | inactive | inactive | -0.23 | 0.7 | 19 | Activity (Rattus norvegicus [7]): Non-toxic; Activity (Rattus norvegicus [9]): inactive; Activity (Rattus norvegicus [11]): Non-toxic; Activity (Rattus norvegicus [19]): inactive; Activity (Rattus norvegicus [20]): inactive
CCC(CO)NC(=O)/C=C/c1ccccc1 (racemic) | inactive | 14 | – | – | Non-toxic | inactive | 0.9 | 1.3 | 2.093 | 13 | Non-toxic | 5 | 0.25 | 21 | 13 | inactive | inactive | -0.29 | 1 | 24 | –
O=C(/C=C/c1ccccc1)N[C@H]1CCCC[C@@H]1O (racemic) | inactive | 6 | – | – | Non-toxic | inactive | 1 | 0.7 | 2.054 | 6 | Toxic | 14 | 0.33 | 19 | 7 | inactive | inactive | -0.18 | 0.9 | 21 | –
